Laboratory results as given in ChEMBL document CHEMBL4425095, “Novel Cephalosporins Selectively Active on Nonreplicating Mycobacterium tuberculosis” (J Med Chem, 2016).
Converted amounts (≈) assume the structure as drawn. The source made the active and inactive calls. The calls are words filed in the database; no cut-off is given here.

Legend:
[1] = system: Mycobacterium tuberculosis; assay: Antimycobacterial activity against non-replicating Mycobacterium tuberculosis mc2 6220 harboring panCD/lysA deletion mutant incubated for 3 days measured at OD580 = 0.1 by two-fold serial dilution method; type: functional
Procedure, shortened: (§1)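 M. tuberculosis mc26220 washed twice in PBS-tyloxapol and resuspended in Sauton's-based nonreplicating medium (pH 5.0, butyrate 0.05%, BSA, tyloxapol, lysine, pantothenate, 0.5 mM NaNO2). Incubated at 1% O2, 5% CO2 with 2-fold serially diluted compound from DMSO. After 3 days, diluted 5-fold in fresh replicating medium for outgrowth at 20% O2. Reported as MIC90.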

[2] = system: Mycobacterium tuberculosis; assay: Antimycobacterial activity against replicating Mycobacterium tuberculosis mc2 6220 harboring panCD/lysA deletion mutant by two-fold serial dilution method; type: functional
Procedure, shortened: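 M. tuberculosis mc26220 in replicating medium supplemented with glycerol (final 0.5%), OADC, casamino acids 0.05%, lysine 240 μg/mL and pantothenate 24 μg/mL. Exposed to 2-fold serially diluted compound from DMSO. OD580 read after 7 days at 20% O2, 5% CO2. Reported as MIC90.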

[3] = system: Mycobacterium tuberculosis; assay: Antimycobacterial activity against non-replicating Mycobacterium tuberculosis mc2 6220 harboring panCD/lysA deletion mutant incubated for 3 days measured at OD580 = 0.01 by two-fold serial dilution method; type: functional; procedure, shortened: as §1
[4] = system: Mycobacterium tuberculosis; assay: Antimycobacterial activity against non-replicating Mycobacterium tuberculosis mc2 6220 harboring panCD/lysA deletion mutant incubated for 7 days measured at OD580 = 0.1 by two-fold serial dilution method; type: functional; procedure, shortened: as §1
[5] = system: Mycobacterium tuberculosis; assay: Antimycobacterial activity against non-replicating Mycobacterium tuberculosis mc2 6220 harboring panCD/lysA deletion mutant incubated for 7 days measured at OD580 = 0.01 by high throughput screen assay; type: functional, organism-based
[6] = system: Mycobacterium tuberculosis; assay: Antimycobacterial activity against replicating Mycobacterium tuberculosis mc2 6220 harboring panCD/lysA deletion mutant incubated for 3 days measured at OD580 = 0.01 by two-fold serial dilution method; type: functional
[7] = system: Mycobacterium tuberculosis; assay: Antimycobacterial activity against non-replicating Mycobacterium tuberculosis mc2 6220 harboring panCD/lysA deletion mutant incubated for 6 days measured at OD580 = 0.1 by two-fold serial dilution method; type: functional; procedure, shortened: as §1
[8] = system: Mycobacterium tuberculosis; assay: Antimycobacterial activity against non-replicating Mycobacterium tuberculosis mc2 6220 harboring panCD/lysA deletion mutant incubated for 7 days measured at OD580 = 0.01 by two-fold serial dilution method; type: functional; procedure, shortened: as §1

| Compound | MIC90 [1] | MIC90 [2] | MIC90 [3] | MIC90 [4] | Activity [5] | MIC90 [6] | MIC90 [7] | MIC90 [8] |
| --- | --- | --- | --- | --- | --- | --- | --- | --- |
| CC1=C(c2nc(C)no2)N2C(=O)[C@@H](NC(=O)COc3cccc(Cl)c3)[C@H]2SC1 | 2.59 µg/mL (≈ 6.15 µM) | >100 µg/mL | – | – | – | – | – | – |
| CCCOC[C@H]1C(C)=CS[C@@H]2[C@H](NC(=O)COc3ccccc3)C(=O)N21 | >100 µg/mL | >100 µg/mL | – | – | – | – | – | – |
| CCCCOc1ccc(CCC(=O)N[C@@H]2C(=O)N3C(c4nc(C)no4)=C(C)CS[C@H]23)cc1 | 59.36 µg/mL (≈ 130 µM) | >100 µg/mL | – | – | – | – | – | – |
| CCCc1noc(C2=C(C)CS[C@@H]3[C@H](NC(=O)Cc4ccc(Cl)cc4)C(=O)N23)n1 | 2.63 µg/mL (≈ 6.07 µM) | >100 µg/mL | – | – | – | – | – | – |
| C#CCOC(=O)C1=C(C)CS[C@@H]2[C@H](NC(=O)CCc3ccccc3)C(=O)N12 | 19.97 µg/mL (≈ 51.9 µM) | >100 µg/mL | 1.11 µg/mL (≈ 2.89 µM) | – | – | – | – | – |
| COC(=O)C1=C(C)CS[C@@H]2[C@H](NC(=O)CCc3ccc(OC)cc3)C(=O)N12 | – | 59.82 µg/mL (≈ 153 µM) | 0.39 µg/mL (≈ 0.999 µM) | 3.28 µg/mL (≈ 8.4 µM) | – | – | – | – |
| CCCN[C@@H]1C(=O)N2C(C(=O)OCCC)=C(C)CS[C@H]12 | 2.69 µg/mL (≈ 9.01 µM) | >100 µg/mL | 0.7 µg/mL (≈ 2.35 µM) | – | Active | >100 µg/mL | 0.45 µg/mL (≈ 1.51 µM) | – |
| CC1=CS[C@@H]2[C@H](NC(=O)COc3ccccc3)C(=O)N2[C@H]1CO | >100 µg/mL | >100 µg/mL | – | – | – | – | – | – |
| COCC1=C(C)CS[C@@H]2[C@H](NC(=O)COc3ccccc3)C(=O)N12 | >100 µg/mL | >96.74 µg/mL | – | – | – | – | – | – |
| CCCc1noc(C2=C(C)CS[C@@H]3[C@H](NC(=O)COc4ccc(Cl)cc4)C(=O)N23)n1 | – | >100 µg/mL | – | 3.87 µg/mL (≈ 8.62 µM) | – | – | – | 1.36 µg/mL (≈ 3.03 µM) |
| C#CCOC(=O)C1=C(C)CS[C@@H]2[C@H](NC(=O)CCc3ccc(Cl)cc3)C(=O)N12 | 7.85 µg/mL (≈ 18.7 µM) | >100 µg/mL | 0.56 µg/mL (≈ 1.34 µM) | – | – | – | – | – |
| COc1ccc(CCC(=O)N[C@@H]2C(=O)N3C(C(=O)OC4CCCC4)=C(C)CS[C@H]23)cc1 | – | 44.33 µg/mL (≈ 99.7 µM) | – | 0.96 µg/mL (≈ 2.16 µM) | – | – | – | 0.84 µg/mL (≈ 1.89 µM) |
| CCOC(=O)C1=C(C)CS[C@@H]2[C@H](NC(=O)COc3ccc(OC)cc3)C(=O)N12 | – | 47.1 µg/mL (≈ 116 µM) | – | 0.89 µg/mL (≈ 2.19 µM) | – | – | – | 0.53 µg/mL (≈ 1.3 µM) |
| CC1=C(c2nc(C)no2)N2C(=O)[C@@H](NC(=O)COc3ccccc3)[C@H]2SC1 | – | >100 µg/mL | – | 1.85 µg/mL (≈ 4.79 µM) | – | – | – | 0.88 µg/mL (≈ 2.28 µM) |
| CCCN(O)C(=O)C1=C(C)CS[C@@H]2[C@H](NC(=O)COc3ccccc3)C(=O)N12 | – | >100 µg/mL | – | >40.55 µg/mL | – | – | – | >40.55 µg/mL |
| COC(=O)C1=C(C)CS[C@@H]2[C@H](NC(=O)COc3ccccc3)C(=O)N12 | – | >100 µg/mL | – | 2.93 µg/mL (≈ 8.08 µM) | – | – | – | 2.07 µg/mL (≈ 5.71 µM) |
| CCOC(=O)C1=C(C)CS[C@@H]2[C@H](NC(=O)COc3ccc(Cl)cc3)C(=O)N12 | – | >100 µg/mL | – | 2.38 µg/mL (≈ 5.79 µM) | – | – | – | 1.07 µg/mL (≈ 2.6 µM) |
| CCCc1noc(C2=C(C)CS[C@@H]3[C@H](NC(=O)CCc4ccc(C)cc4)C(=O)N23)n1 | – | >100 µg/mL | – | 2.32 µg/mL (≈ 5.44 µM) | – | – | – | 0.98 µg/mL (≈ 2.3 µM) |
| COC(=O)C1=C(C)CS[C@@H]2[C@H](NC(=O)[C@@H](c3ccccc3)N(C)C)C(=O)N12 | – | >100 µg/mL | – | >38.95 µg/mL | – | – | – | >38.95 µg/mL |
| COc1ccc(OCC(=O)N[C@@H]2C(=O)N3C(c4nc(C)no4)=C(C)CS[C@H]23)cc1 | 14.57 µg/mL (≈ 35 µM) | >100 µg/mL | – | – | – | – | – | – |
| C=CC1=C(C(=O)O)N2C(=O)[C@@H](NC(=O)/C(=N\O)c3csc(N)n3)[C@H]2SC1 | – | 4.11 µg/mL (≈ 10.4 µM) | – | >100 µg/mL | – | – | – | 77.84 µg/mL (≈ 197 µM) |
| CCCOC(=O)N[C@@H]1C(=O)N2C(C(=O)OCCC)=C(C)CS[C@H]12 | 2.61 µg/mL (≈ 7.62 µM) | 55.44 µg/mL (≈ 162 µM) | 3.11 µg/mL (≈ 9.08 µM) | – | Active | 55.44 µg/mL (≈ 162 µM) | 0.52 µg/mL (≈ 1.52 µM) | – |
